Measured values from publication PMC11650976 (Dalton Transactions (Cambridge, England : 2003), 2024).

Columns and labels:
[1] = tested on: MDA-MB-231 (triple negative breast cancer cell); assay: In vitro cytotoxicity; format: cell-based, human; details: for IC50: read-out: IC50 MDA-MB-231, 72 h, MTT, mean ± S.D (n = 6)
Summary of the method: (§1)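 Adherent cancer cells were exposed to test compound for 72 h. The series was a 3-fold dilution starting at 100 μM.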

BT-333 (glioblastoma) = assay: In vitro cytotoxicity; format: cell-based, human; details: read-out: IC50 BT-333; 72 h, MTT, mean ± S.D (n = 6)
Summary of the method: as §1

MDA-MB-231 cancer cells = assay: Whole cellular uptake of Au; format: cell-based, human; details: 10 μM for 18 h, GFAAS
Summary of the method: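 Adherent MDA-MB-231 cells were incubated with the test compound at 10 μM for 18 h. Whole-cell gold content was then measured by graphite furnace AAS. Data are mean ± s.e.m. (n = 3), compared by ordinary one-way ANOVA.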

[2] = tested on: MRC5 (human lung fibroblast); assay: Cytotoxicity in normal cells MRC5; format: cell-based; details: read-out: IC50 MRC5; mean ± S.D (n = 6)
[3] = tested on: mitochondria of MDA-MB-231 cancer cells; assay: Mitochondria uptake of Au; format: cell-based, human; details: 10 μM for 18 h, 20 million cells, GFAAS, n = 2
Summary of the method: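 MDA-MB-231 cells (20 million) were treated with test compound at 10 μM for 18 h. Standard fractionation then gave pure mitochondria, and gold content was measured by GFAAS. Data are mean ± s.e.m. (n = 2), compared by ordinary one-way ANOVA.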

MDA-MB-231 cells [4] = assay: Intracellular ROS determination; format: cell-based, human; details: 10 μM, 90 minutes, DCF-DA, FACS
Summary of the method: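 MDA-MB-231 cells were exposed to the test compound at 5 and 10 μM. The text gives 90 min of exposure, and the figure legend gives 2 h. Cells were then stained with 2′,7′-dichlorodihydrofluorescein diacetate, and intracellular fluorescence was read by flow cytometry at 488 nm. Groups were compared by ordinary one-way ANOVA.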

MDA-MB-231 cells [5] = assay: Mitochondria membrane potential determination using TMRE dye; format: cell-based, human; details: for effect on mitochondria membrane potential (TMRE fluorescence): 5 and 10 μM for 2 hours
[6] = Solution stability in DMEM; format: physicochemical; details: 48 h, reading at λ = 260 nm

In the case of `[Au+].[Cl-].c1ccc(P(c2ccccc2)c2ccccc2P(c2ccccc2)c2ccccc2)cc1.c1ccc(P(c2ccccc2)c2ccccc2P(c2ccccc2)c2ccccc2)cc1` [1-PF6, bis-[1,2-bis-(diphenylphosphino)benzene]gold(I)], the “fold more cytotoxic than Au(III) 3-PF6 counterpart (IC50)” value ([1]; in both cancer cell lines tested (MDA-MB-231, BT-333)) is reported as 4–16 fold, the IC50 [1] is reported as 300 ± 100 nM and the IC50 (BT-333 (glioblastoma)) is reported as 380 ± 20 nM. The “whole cell uptake (Au content)” value (MDA-MB-231 cancer cells) was “taken up more effectively compared to 1-AuCl4” and the IC50 [2] was 1910 ± 30 nM.

For “bis-[1,2-bis-(diphenylphosphino)benzene]gold(III) chloride [3-PF6]”, the IC50 [1] was 4920 ± 210 nM, the IC50 (BT-333 (glioblastoma)) was 1760 ± 120 nM and the “whole cell uptake (Au content)” value (MDA-MB-231 cancer cells) was “significantly higher whole cell uptake compared to their Au(I) counterparts”.

`[Au+].[Cl-].c1ccc(P(c2ccccc2)c2ccccc2P(c2ccccc2)c2ccccc2)cc1.c1ccc(P(c2ccccc2)c2ccccc2P(c2ccccc2)c2ccccc2)cc1` [1-BF4, bis-[1,2-bis-(diphenylphosphino)benzene]gold(I)] gave an IC50 [1] of 820 ± 110 nM and an IC50 (BT-333 (glioblastoma)) of 660 ± 20 nM.

With “bis-[1,2-bis-(diphenylphosphino)benzene]gold(III) chloride [3-AuCl4]” the IC50 [1] was 1520 ± 210 nM, the “mitochondria uptake (Au)” value [3] was 375 nmol/20 million cells and the “intracellular ROS produced” value (MDA-MB-231 cells [4]) was “significant difference in the ROS produced by 3-AuCl4 compared to 1-Cl”. The IC50 (BT-333 (glioblastoma)) was 1380 ± 230 nM, the “decrease in TMRE fluorescence intensity (mitochondria membrane potential)” value (MDA-MB-231 cells [5]; 10 μM, 2 hours) was “about 53%” and the “effect on mitochondria membrane potential (TMRE fluorescence)” value (MDA-MB-231 cells [5]) was “concentration dependent decrease in fluorescence intensity”. For the same compound, the “whole cell uptake (Au content)” value (MDA-MB-231 cancer cells) was “significantly higher whole cell uptake compared to their Au(I) counterparts”, the IC50 [2] was 4470 ± 50 nM and the “solution stability in DMEM” value [6] was “showed solution stability for 48 h but significant reduction in peak intensity after 1 h of incubation”.

Work on `[Au+].[Cl-].c1ccc(P(c2ccccc2)c2ccccc2P(c2ccccc2)c2ccccc2)cc1.c1ccc(P(c2ccccc2)c2ccccc2P(c2ccccc2)c2ccccc2)cc1` [1-AuCl4, bis-[1,2-bis-(diphenylphosphino)benzene]gold(I)] yielded an IC50 [1] of 1780 ± 150 nM, an IC50 (BT-333 (glioblastoma)) of 1300 ± 40 nM and an IC50 [2] of 930 ± 20 nM.

In the case of `[Au+].[Cl-].c1ccc(P(c2ccccc2)c2ccccc2P(c2ccccc2)c2ccccc2)cc1.c1ccc(P(c2ccccc2)c2ccccc2P(c2ccccc2)c2ccccc2)cc1` [1-Cl, bis-[1,2-bis-(diphenylphosphino)benzene]gold(I)], the IC50 [1] is reported as 1140 ± 120 nM, the “mitochondria uptake (Au)” value [3] is reported as 214.5 nmol/20 million cells and the IC50 (BT-333 (glioblastoma)) is reported as 410 ± 200 nM. The “effect on mitochondria membrane potential (TMRE fluorescence)” value (MDA-MB-231 cells [5]) was “did not affect the mitochondria membrane potential significantly”, the “whole cell uptake (Au content)” value (MDA-MB-231 cancer cells) was “taken up more effectively compared to 1-AuCl4” and the IC50 [2] was 1350 ± 40 nM. The “solution stability in DMEM” value [6] was “stable in DMEM for 48 h without the formation of new adducts or reduction in peak intensity”.
